ChEMBL document CHEMBL2157880, “Synthesis, antimycobacterial and antibacterial activity of ciprofloxacin derivatives containing a N-substituted benzyl moiety” (2012)
In brackets after ≈: the same amount, converted by molar mass.

Legend:
Assay type in all cases: functional
Pseudomonas aeruginosa [1] = experiment: Antibacterial activity against Pseudomonas aeruginosa 10-9 after 18 to 24 hrs by NCCLS method
How it was run: (§1)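 Standard NCCLS (M100-S11) MIC testing against Gram-positive and Gram-negative strains. Plates were incubated at 35 °C for 18–24 h. The MIC was read as the lowest concentration giving complete inhibition of visible bacterial growth.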

[2] = test system: Staphylococcus epidermidis; experiment: Antibacterial activity against methicillin-sensitive Staphylococcus epidermidis 10-11 after 18 to 24 hrs by NCCLS method; how it was run: as §1
Streptococcus pneumoniae [3] = experiment: Antibacterial activity against Streptococcus pneumoniae 10-6 after 18 to 24 hrs by NCCLS method; how it was run: as §1
Klebsiella pneumoniae [4] = experiment: Antibacterial activity against extended spectrum beta-lactamases producing Klebsiella pneumoniae 10-3 after 18 to 24 hrs by NCCLS method; how it was run: as §1
Staphylococcus aureus [5] = experiment: Antibacterial activity against methicillin-sensitive Staphylococcus aureus 10-13 after 18 to 24 hrs by NCCLS method; how it was run: as §1
Staphylococcus aureus [6] = experiment: Antibacterial activity against methicillin-resistant Staphylococcus aureus 10-15 after 18 to 24 hrs by NCCLS method
How it was run: (§2)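 Incubated at 35 °C for 18–24 h under NCCLS (M100-S11) standards. MIC was read as the lowest concentration giving complete inhibition of visible bacterial growth.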

Staphylococcus aureus [7] = experiment: Antibacterial activity against methicillin-resistant Staphylococcus aureus 10-13 after 18 to 24 hrs by NCCLS method; how it was run: as §2
Staphylococcus aureus [8] = experiment: Antibacterial activity against methicillin-sensitive Staphylococcus aureus 10-14 after 18 to 24 hrs by NCCLS method; how it was run: as §1
Enterococcus faecalis [9] = experiment: Antibacterial activity against Enterococcus faecalis 10-5 after 18 to 24 hrs by NCCLS method; how it was run: as §1
Staphylococcus aureus [10] = experiment: Antibacterial activity against Staphylococcus aureus ATCC 2592 after 18 to 24 hrs by NCCLS method; how it was run: as §1
Enterococcus faecalis [11] = experiment: Antibacterial activity against Enterococcus faecalis 10-6 after 18 to 24 hrs by NCCLS method; how it was run: as §1
Pseudomonas aeruginosa [12] = experiment: Antibacterial activity against Pseudomonas aeruginosa 10-12 after 18 to 24 hrs by NCCLS method; how it was run: as §1
Escherichia coli [13] = experiment: Antibacterial activity against extended spectrum beta-lactamases producing Escherichia coli 10-4 after 18 to 24 hrs by NCCLS method; how it was run: as §1
Klebsiella pneumoniae [14] = experiment: Antibacterial activity against Klebsiella pneumoniae 10-2 after 18 to 24 hrs by NCCLS method; how it was run: as §1
Pseudomonas aeruginosa [15] = experiment: Antibacterial activity against Pseudomonas aeruginosa 10-5 after 18 to 24 hrs by NCCLS method; how it was run: as §1
Escherichia coli [16] = experiment: Antibacterial activity against extended spectrum beta-lactamases producing Escherichia coli 10-2 after 18 to 24 hrs by NCCLS method; how it was run: as §1
Streptococcus pneumoniae [17] = experiment: Antibacterial activity against Streptococcus pneumoniae 10-1 after 18 to 24 hrs by NCCLS method; how it was run: as §1
Escherichia coli [18] = experiment: Antibacterial activity against Escherichia coli 10-2 after 18 to 24 hrs by NCCLS method; how it was run: as §1
Pseudomonas aeruginosa [19] = experiment: Antibacterial activity against Pseudomonas aeruginosa 10-18 after 18 to 24 hrs by NCCLS method; how it was run: as §1
Staphylococcus aureus [20] = experiment: Antibacterial activity against methicillin-sensitive Staphylococcus aureus 10-11 after 18 to 24 hrs by NCCLS method; how it was run: as §1
Enterococcus faecalis [21] = experiment: Antibacterial activity against Enterococcus faecalis 10-7 after 18 to 24 hrs by NCCLS method; how it was run: as §1
[22] = test system: Staphylococcus epidermidis; experiment: Antibacterial activity against methicillin-resistant Staphylococcus epidermidis 10-10 after 18 to 24 hrs by NCCLS method; how it was run: as §2
Klebsiella pneumoniae [23] = experiment: Antibacterial activity against extended spectrum beta-lactamases producing Klebsiella pneumoniae 10-2 after 18 to 24 hrs by NCCLS method; how it was run: as §1
Klebsiella pneumoniae [24] = experiment: Antibacterial activity against Klebsiella pneumoniae 10-3 after 18 to 24 hrs by NCCLS method; how it was run: as §1
Staphylococcus aureus [25] = experiment: Antibacterial activity against methicillin-resistant Staphylococcus aureus 10-11 after 18 to 24 hrs by NCCLS method; how it was run: as §2
Enterococcus faecium [26] = experiment: Antibacterial activity against Enterococcus faecium 10-9 after 18 to 24 hrs by NCCLS method; how it was run: as §1
[27] = test system: Staphylococcus epidermidis; experiment: Antibacterial activity against methicillin-sensitive Staphylococcus epidermidis 10-15 after 18 to 24 hrs by NCCLS method; how it was run: as §2
Pseudomonas aeruginosa [28] = experiment: Antibacterial activity against Pseudomonas aeruginosa 10-15 after 18 to 24 hrs by NCCLS method; how it was run: as §1
Escherichia coli [29] = experiment: Antibacterial activity against extended spectrum beta-lactamases producing Escherichia coli 10-3 after 18 to 24 hrs by NCCLS method; how it was run: as §1
Pseudomonas aeruginosa [30] = experiment: Antibacterial activity against Pseudomonas aeruginosa 10-20 after 18 to 24 hrs by NCCLS method; how it was run: as §1
Klebsiella pneumoniae [31] = experiment: Antibacterial activity against Klebsiella pneumoniae 10-4 after 18 to 24 hrs by NCCLS method; how it was run: as §1
Escherichia coli [32] = experiment: Antibacterial activity against Escherichia coli ATCC 25922 after 18 to 24 hrs by NCCLS method; how it was run: as §1
[33] = test system: Staphylococcus epidermidis; experiment: Antibacterial activity against methicillin-resistant Staphylococcus epidermidis 10-13 after 18 to 24 hrs by NCCLS method; how it was run: as §2
Escherichia coli [34] = experiment: Antibacterial activity against Escherichia coli 10-3 after 18 to 24 hrs by NCCLS method; how it was run: as §1
Klebsiella pneumoniae [35] = experiment: Antibacterial activity against extended spectrum beta-lactamases producing Klebsiella pneumoniae 10-1 after 18 to 24 hrs by NCCLS method; how it was run: as §1
Enterococcus faecium [36] = experiment: Antibacterial activity against Enterococcus faecium 10-6 after 18 to 24 hrs by NCCLS method; how it was run: as §1
[37] = test system: Mycobacterium tuberculosis; experiment: Antimycobacterial activity against Mycobacterium tuberculosis H37Rv ATCC 27294 by microplate alamar blue assay
How it was run: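 Microplate Alamar Blue fluorescence assay on strain H37Rv ATCC 27294. MIC was the lowest concentration cutting fluorescence by ≥90% against the mean of replicate bacterium-only controls.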

Escherichia coli [38] = experiment: Antibacterial activity against Escherichia coli 10-1 after 18 to 24 hrs by NCCLS method; how it was run: as §1

SMILES | MIC (Pseudomonas aeruginosa [1]) [µg/mL] | MIC [2] [µg/mL] | MIC (Streptococcus pneumoniae [3]) [µg/mL] | MIC (Klebsiella pneumoniae [4]) [µg/mL] | MIC (Staphylococcus aureus [5]) [µg/mL] | MIC (Staphylococcus aureus [6]) [µg/mL] | MIC (Staphylococcus aureus [7]) [µg/mL] | MIC (Staphylococcus aureus [8]) [µg/mL] | MIC (Enterococcus faecalis [9]) [µg/mL] | MIC (Staphylococcus aureus [10]) [µg/mL] | MIC (Enterococcus faecalis [11]) [µg/mL] | MIC (Pseudomonas aeruginosa [12]) [µg/mL] | MIC (Escherichia coli [13]) [µg/mL] | MIC (Klebsiella pneumoniae [14]) [µg/mL] | MIC (Pseudomonas aeruginosa [15]) [µg/mL] | MIC (Escherichia coli [16]) [µg/mL] | MIC (Streptococcus pneumoniae [17]) [µg/mL] | MIC (Escherichia coli [18]) [µg/mL] | MIC (Pseudomonas aeruginosa [19]) [µg/mL] | MIC (Staphylococcus aureus [20]) [µg/mL] | also measured
COc1ccc(OC)c(CN2CCN(c3cc4c(cc3F)c(=O)c(C(=O)O)cn4C3CC3)CC2)c1 | 16 (≈ 33.2 µM) | 1 (≈ 2.08 µM) | 64 (≈ 133 µM) | > 128 | 0.5 (≈ 1.04 µM) | 16 (≈ 33.2 µM) | 32 (≈ 66.5 µM) | 1 (≈ 2.08 µM) | 16 (≈ 33.2 µM) | 0.5 (≈ 1.04 µM) | 128 (≈ 266 µM) | 8 (≈ 16.6 µM) | > 128 | > 128 | 16 (≈ 33.2 µM) | > 128 | 8 (≈ 16.6 µM) | 64 (≈ 133 µM) | 16 (≈ 33.2 µM) | 0.5 (≈ 1.04 µM) | MIC (Enterococcus faecalis [21]): 16 µg/mL (≈ 33.2 µM); MIC [22]: 16 µg/mL (≈ 33.2 µM); MIC (Klebsiella pneumoniae [23]): > 128 µg/mL; MIC (Klebsiella pneumoniae [24]): 16 µg/mL (≈ 33.2 µM); MIC (Staphylococcus aureus [25]): 32 µg/mL (≈ 66.5 µM); MIC (Enterococcus faecium [26]): 16 µg/mL (≈ 33.2 µM); MIC [27]: 16 µg/mL (≈ 33.2 µM); MIC (Pseudomonas aeruginosa [28]): 16 µg/mL (≈ 33.2 µM); MIC (Escherichia coli [29]): > 128 µg/mL; MIC (Pseudomonas aeruginosa [30]): 32 µg/mL (≈ 66.5 µM); MIC (Klebsiella pneumoniae [31]): > 128 µg/mL; MIC (Escherichia coli [32]): 1 µg/mL (≈ 2.08 µM); MIC [33]: 16 µg/mL (≈ 33.2 µM); MIC (Escherichia coli [34]): 16 µg/mL (≈ 33.2 µM); MIC (Klebsiella pneumoniae [35]): > 128 µg/mL; MIC (Enterococcus faecium [36]): 16 µg/mL (≈ 33.2 µM); MIC [37]: > 32 µg/mL; MIC (Escherichia coli [38]): > 128 µg/mL
COc1ccc(CN2CCN(c3cc4c(cc3F)c(=O)c(C(=O)O)cn4C3CC3)CC2)c(OC)c1OC | 32 (≈ 62.6 µM) | 0.25 (≈ 0.489 µM) | 64 (≈ 125 µM) | > 128 | 0.25 (≈ 0.489 µM) | 16 (≈ 31.3 µM) | 64 (≈ 125 µM) | 0.125 (≈ 0.244 µM) | 16 (≈ 31.3 µM) | 0.5 (≈ 0.977 µM) | > 128 | 64 (≈ 125 µM) | 64 (≈ 125 µM) | > 128 | 32 (≈ 62.6 µM) | > 128 | 8 (≈ 15.6 µM) | 16 (≈ 31.3 µM) | 64 (≈ 125 µM) | 0.125 (≈ 0.244 µM) | MIC (Enterococcus faecalis [21]): 64 µg/mL (≈ 125 µM); MIC [22]: 64 µg/mL (≈ 125 µM); MIC (Klebsiella pneumoniae [23]): > 128 µg/mL; MIC (Klebsiella pneumoniae [24]): 16 µg/mL (≈ 31.3 µM); MIC (Staphylococcus aureus [25]): 16 µg/mL (≈ 31.3 µM); MIC (Enterococcus faecium [26]): 32 µg/mL (≈ 62.6 µM); MIC [27]: 16 µg/mL (≈ 31.3 µM); MIC (Pseudomonas aeruginosa [28]): 32 µg/mL (≈ 62.6 µM); MIC (Escherichia coli [29]): > 128 µg/mL; MIC (Pseudomonas aeruginosa [30]): 32 µg/mL (≈ 62.6 µM); MIC (Klebsiella pneumoniae [31]): > 128 µg/mL; MIC (Escherichia coli [32]): 0.5 µg/mL (≈ 0.977 µM); MIC [33]: 64 µg/mL (≈ 125 µM); MIC (Escherichia coli [34]): 64 µg/mL (≈ 125 µM); MIC (Klebsiella pneumoniae [35]): > 128 µg/mL; MIC (Enterococcus faecium [36]): 8 µg/mL (≈ 15.6 µM); MIC [37]: 16 µg/mL (≈ 31.3 µM); MIC (Escherichia coli [38]): > 128 µg/mL
